Results: ChEMBL document CHEMBL2424622, “Development of amino-pyrimidine inhibitors of c-Jun N-terminal kinase (JNK): kinase profiling guided optimization of a 1,2,3-benzotriazole lead” (Bioorg Med Chem Lett, 2013)

How the values were obtained:
[1] = molecular target: Serine/threonine-protein kinase MRCK gamma (Homo sapiens) (UniProt Q6DT37); assay: Competitive binding affinity to DMPK2 (unknown origin) at 10 uM in presence of ATP relative to control
[2] = molecular target: T1, cAMP-dependent protein kinase catalytic subunit PRKX (Homo sapiens) (UniProt P51817); assay: Competitive binding affinity to PRKX (unknown origin) at 10 uM in presence of ATP relative to control
T1 sequence (whole entry): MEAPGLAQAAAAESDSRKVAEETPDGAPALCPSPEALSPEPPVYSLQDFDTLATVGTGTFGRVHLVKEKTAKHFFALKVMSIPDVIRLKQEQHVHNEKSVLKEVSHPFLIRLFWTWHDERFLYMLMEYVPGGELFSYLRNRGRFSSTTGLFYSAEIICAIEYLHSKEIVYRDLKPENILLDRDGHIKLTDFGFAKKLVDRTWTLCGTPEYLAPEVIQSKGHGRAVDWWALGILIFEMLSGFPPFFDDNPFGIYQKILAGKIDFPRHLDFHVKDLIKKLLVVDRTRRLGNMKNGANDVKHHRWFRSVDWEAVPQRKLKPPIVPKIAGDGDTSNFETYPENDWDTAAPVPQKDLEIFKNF

[3] = molecular target: Serine/threonine-protein kinase MARK1 (Homo sapiens) (UniProt Q9P0L2); assay: Competitive binding affinity to MARK1 (unknown origin) at 10 uM in presence of ATP relative to control
Serine/threonine-protein kinase MARK1 (Homo sapiens), sequence (Q9P0L2 whole entry, looked up): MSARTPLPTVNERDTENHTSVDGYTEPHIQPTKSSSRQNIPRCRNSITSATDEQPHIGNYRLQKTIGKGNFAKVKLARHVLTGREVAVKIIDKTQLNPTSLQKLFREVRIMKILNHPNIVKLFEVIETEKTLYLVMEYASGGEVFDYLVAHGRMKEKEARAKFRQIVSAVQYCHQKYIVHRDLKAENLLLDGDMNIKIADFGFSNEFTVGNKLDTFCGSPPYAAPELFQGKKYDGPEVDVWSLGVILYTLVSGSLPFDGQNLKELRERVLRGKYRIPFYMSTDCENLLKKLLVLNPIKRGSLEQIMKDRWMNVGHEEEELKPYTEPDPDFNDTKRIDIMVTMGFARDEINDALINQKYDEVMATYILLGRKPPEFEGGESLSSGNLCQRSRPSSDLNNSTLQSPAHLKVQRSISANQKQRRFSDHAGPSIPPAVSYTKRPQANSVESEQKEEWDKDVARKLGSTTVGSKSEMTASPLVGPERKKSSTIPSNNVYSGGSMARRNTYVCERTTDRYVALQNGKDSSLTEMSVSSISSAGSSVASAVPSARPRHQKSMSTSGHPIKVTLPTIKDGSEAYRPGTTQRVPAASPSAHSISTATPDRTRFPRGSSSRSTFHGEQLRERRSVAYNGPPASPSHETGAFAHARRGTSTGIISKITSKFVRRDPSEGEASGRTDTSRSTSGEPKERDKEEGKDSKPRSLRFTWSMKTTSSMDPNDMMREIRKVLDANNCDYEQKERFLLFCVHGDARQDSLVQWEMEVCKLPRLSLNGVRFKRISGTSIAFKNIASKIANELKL
Summary of the method: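 In vitro ATP-site competition binding assay, part of profiling against a diverse panel of 128 kinases. Each compound was tested at a single concentration of 10 µM. Kinome selectivity was summarized as S15 selectivity scores.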

[4] = molecular target: T2, Serine/threonine-protein kinase NLK (Homo sapiens) (UniProt Q9UBE8); assay: Competitive binding affinity to NLK (unknown origin) at 10 uM in presence of ATP relative to control
T2 sequence (whole entry): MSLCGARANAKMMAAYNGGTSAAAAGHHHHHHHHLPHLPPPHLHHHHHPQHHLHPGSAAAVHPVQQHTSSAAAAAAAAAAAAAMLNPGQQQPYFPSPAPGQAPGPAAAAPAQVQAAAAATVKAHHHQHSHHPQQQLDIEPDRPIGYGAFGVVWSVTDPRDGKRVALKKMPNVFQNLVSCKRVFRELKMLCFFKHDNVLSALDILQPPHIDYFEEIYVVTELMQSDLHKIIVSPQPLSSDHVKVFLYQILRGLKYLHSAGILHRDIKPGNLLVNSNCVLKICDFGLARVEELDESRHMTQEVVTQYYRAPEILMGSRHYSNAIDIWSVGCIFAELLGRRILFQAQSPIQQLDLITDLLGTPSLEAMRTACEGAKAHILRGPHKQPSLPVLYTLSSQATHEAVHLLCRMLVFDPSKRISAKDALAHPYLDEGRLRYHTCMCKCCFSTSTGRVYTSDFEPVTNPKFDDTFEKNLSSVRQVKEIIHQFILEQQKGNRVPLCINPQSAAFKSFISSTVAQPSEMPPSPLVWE

[5] = molecular target: T3, Serine/threonine-protein kinase Nek5 (Homo sapiens) (UniProt Q6P3R8); assay: Competitive binding affinity to NEK5 (unknown origin) at 10 uM in presence of ATP relative to control
T3 sequence (whole entry): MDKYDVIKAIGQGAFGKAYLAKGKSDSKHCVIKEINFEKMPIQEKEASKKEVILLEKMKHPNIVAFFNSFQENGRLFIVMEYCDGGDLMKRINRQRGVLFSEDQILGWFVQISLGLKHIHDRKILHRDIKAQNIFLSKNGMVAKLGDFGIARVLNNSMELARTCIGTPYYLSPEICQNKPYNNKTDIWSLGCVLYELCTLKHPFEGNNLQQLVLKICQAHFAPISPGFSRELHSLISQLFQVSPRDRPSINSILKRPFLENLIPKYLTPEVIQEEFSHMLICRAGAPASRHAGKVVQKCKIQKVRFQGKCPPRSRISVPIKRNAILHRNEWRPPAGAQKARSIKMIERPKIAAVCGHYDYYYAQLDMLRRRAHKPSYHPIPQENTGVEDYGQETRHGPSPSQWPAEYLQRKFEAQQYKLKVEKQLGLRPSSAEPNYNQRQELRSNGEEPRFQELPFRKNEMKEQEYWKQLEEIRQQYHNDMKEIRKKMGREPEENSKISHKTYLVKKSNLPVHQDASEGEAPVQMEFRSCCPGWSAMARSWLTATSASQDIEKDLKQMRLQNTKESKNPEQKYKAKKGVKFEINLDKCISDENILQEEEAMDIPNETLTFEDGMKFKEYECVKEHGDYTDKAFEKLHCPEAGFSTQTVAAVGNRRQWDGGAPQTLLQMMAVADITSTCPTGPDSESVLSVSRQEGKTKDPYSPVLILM

[6] = molecular target: Mitogen-activated protein kinase kinase kinase 10 (Homo sapiens) (UniProt Q02779); assay: Competitive binding affinity to MLK2 (unknown origin) at 10 uM in presence of ATP relative to control
Mitogen-activated protein kinase kinase kinase 10 (Homo sapiens), sequence (Q02779 whole entry, looked up): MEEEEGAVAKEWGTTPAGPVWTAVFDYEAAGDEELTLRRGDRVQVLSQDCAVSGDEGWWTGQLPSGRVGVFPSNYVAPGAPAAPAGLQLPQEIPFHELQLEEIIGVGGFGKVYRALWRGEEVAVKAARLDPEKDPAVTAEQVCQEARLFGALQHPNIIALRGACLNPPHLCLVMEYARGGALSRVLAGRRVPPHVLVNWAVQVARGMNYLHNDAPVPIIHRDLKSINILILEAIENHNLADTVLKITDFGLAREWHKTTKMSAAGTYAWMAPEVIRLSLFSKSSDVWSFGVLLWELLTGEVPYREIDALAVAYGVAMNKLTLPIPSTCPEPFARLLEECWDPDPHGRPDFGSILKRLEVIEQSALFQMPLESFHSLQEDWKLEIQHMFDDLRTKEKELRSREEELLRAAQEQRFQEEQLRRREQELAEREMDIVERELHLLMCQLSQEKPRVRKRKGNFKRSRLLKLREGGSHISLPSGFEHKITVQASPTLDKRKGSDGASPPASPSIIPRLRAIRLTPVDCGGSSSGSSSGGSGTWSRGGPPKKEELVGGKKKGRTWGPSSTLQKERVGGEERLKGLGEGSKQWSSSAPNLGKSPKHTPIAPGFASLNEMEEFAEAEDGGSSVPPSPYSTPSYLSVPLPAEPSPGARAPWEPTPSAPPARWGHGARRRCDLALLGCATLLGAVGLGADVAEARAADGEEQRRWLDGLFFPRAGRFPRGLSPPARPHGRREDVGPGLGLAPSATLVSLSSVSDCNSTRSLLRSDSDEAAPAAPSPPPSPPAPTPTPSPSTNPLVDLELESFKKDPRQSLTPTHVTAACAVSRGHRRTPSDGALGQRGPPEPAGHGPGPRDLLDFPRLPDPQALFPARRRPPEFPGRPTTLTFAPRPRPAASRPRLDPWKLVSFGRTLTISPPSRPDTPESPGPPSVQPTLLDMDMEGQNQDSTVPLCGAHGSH

Serine/threonine-protein kinase MRCK gamma (Homo sapiens), sequence (Q6DT37 whole entry): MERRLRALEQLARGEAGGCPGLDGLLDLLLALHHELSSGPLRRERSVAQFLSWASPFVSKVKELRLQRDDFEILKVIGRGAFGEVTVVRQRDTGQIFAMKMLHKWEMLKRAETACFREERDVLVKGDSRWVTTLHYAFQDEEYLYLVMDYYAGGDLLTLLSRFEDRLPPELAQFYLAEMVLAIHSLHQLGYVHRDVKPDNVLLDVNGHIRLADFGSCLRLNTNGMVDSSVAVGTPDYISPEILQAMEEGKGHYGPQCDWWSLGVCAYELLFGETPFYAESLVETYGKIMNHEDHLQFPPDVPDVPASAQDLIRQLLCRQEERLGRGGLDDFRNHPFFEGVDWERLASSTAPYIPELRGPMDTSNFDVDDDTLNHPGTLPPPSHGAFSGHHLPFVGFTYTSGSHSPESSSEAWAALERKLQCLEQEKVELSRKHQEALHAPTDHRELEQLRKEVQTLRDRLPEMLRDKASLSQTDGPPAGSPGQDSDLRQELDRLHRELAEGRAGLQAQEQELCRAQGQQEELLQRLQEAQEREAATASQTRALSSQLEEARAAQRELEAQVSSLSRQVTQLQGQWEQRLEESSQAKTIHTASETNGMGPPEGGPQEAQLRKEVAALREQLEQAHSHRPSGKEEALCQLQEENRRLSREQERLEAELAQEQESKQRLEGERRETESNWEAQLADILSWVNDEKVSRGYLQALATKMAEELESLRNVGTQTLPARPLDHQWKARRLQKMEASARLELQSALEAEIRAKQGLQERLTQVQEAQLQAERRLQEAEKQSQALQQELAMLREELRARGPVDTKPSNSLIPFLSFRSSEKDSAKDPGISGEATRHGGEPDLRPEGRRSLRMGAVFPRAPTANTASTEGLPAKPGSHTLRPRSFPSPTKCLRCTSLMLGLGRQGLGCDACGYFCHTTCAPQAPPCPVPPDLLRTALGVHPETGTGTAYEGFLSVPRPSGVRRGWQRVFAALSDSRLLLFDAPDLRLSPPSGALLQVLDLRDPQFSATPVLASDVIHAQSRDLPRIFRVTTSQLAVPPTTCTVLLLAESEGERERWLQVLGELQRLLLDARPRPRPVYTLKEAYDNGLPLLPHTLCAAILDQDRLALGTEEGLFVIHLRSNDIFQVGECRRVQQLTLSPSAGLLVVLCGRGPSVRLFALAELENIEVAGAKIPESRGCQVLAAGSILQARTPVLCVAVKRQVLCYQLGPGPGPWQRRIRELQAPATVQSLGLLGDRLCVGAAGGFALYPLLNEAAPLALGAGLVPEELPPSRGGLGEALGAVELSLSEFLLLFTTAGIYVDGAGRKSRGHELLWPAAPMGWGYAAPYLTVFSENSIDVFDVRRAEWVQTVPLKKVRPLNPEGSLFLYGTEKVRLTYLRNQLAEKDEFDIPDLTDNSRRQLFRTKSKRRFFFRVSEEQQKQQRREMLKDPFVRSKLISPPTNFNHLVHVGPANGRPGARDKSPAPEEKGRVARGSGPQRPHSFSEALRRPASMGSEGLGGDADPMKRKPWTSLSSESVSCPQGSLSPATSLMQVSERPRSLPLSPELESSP

Row | SMILES | inhibition [1] [%] | inhibition [2] [%] | inhibition [3] [%] | inhibition [4] [%] | inhibition [5] [%] | inhibition [6] [%]
1 | O[C@H]1CC[C@H](Nc2nccc(-n3nnc4ccccc43)n2)CC1 | < 50 | < 50 | < 50 | < 50 | 95 | < 50
2 | CS(=O)(=O)CCCOc1cccc2c1ccn2-c1ccnc(N[C@H]2CC[C@H](C(=O)N3CCC(O)CC3)CC2)n1 | – | – | – | – | > 85 | –
3 | O[C@H]1CC[C@H](Nc2nccc(-n3ncc4ccccc43)n2)CC1 | < 50 | < 50 | < 50 | < 50 | 71 | < 50
4 | O[C@H]1CC[C@H](Nc2nccc(-c3n[nH]c4ccccc34)n2)CC1 | – | < 50 | 66 | 90 | – | –
5 | O[C@H]1CC[C@H](Nc2nccc(-n3ccc4ccccc43)n2)CC1 | < 50 | < 50 | < 50 | < 50 | < 50 | < 50
